Active and inactive are the calls of the source. The calls are words filed in the database; no cut-off is given here.
What was measured:
[1] = biological target: cAMP and cAMP-inhibited cGMP 3',5'-cyclic phosphodiesterase 10A (Homo sapiens, UniProt Q9Y233); experiment: Inhibition of human recombinant PDE10A assessed as inhibition of [3H]cAMP hydrolysis by scintillation proximity assay
Method in brief: (§1)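 Scintillation proximity assay on recombinant human PDEs 1–11, with [³H]cAMP as substrate and hydrolysis of cAMP to AMP as read-out. Ki values are means of two experiments.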

[2] = biological target: T1, High affinity 3',5'-cyclic-AMP phosphodiesterase 7A (Homo sapiens, UniProt Q13946); experiment: Inhibition of human recombinant PDE7A1 assessed as inhibition of [3H]cAMP hydrolysis by scintillation proximity assay; method in brief: as §1
[3] = biological target: T2, cGMP-inhibited 3',5'-cyclic phosphodiesterase 3A (Homo sapiens, UniProt Q14432); experiment: Inhibition of human recombinant PDE3A assessed as inhibition of [3H]cAMP hydrolysis by scintillation proximity assay; method in brief: as §1
[4] = Clearance in rat hepatocytes assessed per 10^6 cells; format: ADME, cell-based, Hepatocyte; settings: read-out: CLH
[5] = Clearance in monkey hepatocytes assessed per 10^6 cells; format: ADME, cell-based, Macaca mulatta, Hepatocyte; settings: rhesus monkey, read-out: CLH
[6] = Clearance in human hepatocytes assessed per 10^6 cells; format: ADME, cell-based, Hepatocyte; settings: read-out: CLH
Phosphodiesterase 4 = Phosphodiesterase 4 (Homo sapiens, UniProt P27815+Q08499+Q07343+Q08493); experiment: Inhibition of human recombinant PDE4 assessed as inhibition of [3H]cAMP hydrolysis by scintillation proximity assay; format: protein assay; method in brief: as §1
[7] = Dissociation constant, pKa of the compound; format: physicochemical
Phosphodiesterase 6 = experiment: Inhibition of human recombinant PDE6 assessed as inhibition of [3H]cAMP hydrolysis by scintillation proximity assay; format: protein assay; method in brief: as §1
Phosphodiesterase 1 = Phosphodiesterase 1 (Homo sapiens, UniProt P54750+Q01064+Q14123); experiment: Inhibition of human recombinant PDE1 assessed as inhibition of [3H]cAMP hydrolysis by scintillation proximity assay; format: protein assay; method in brief: as §1
[8] = Solubility of the compound in 2% DMSO at pH 7.4; format: physicochemical
Phosphodiesterase 8 = Phosphodiesterase 8 (Homo sapiens, UniProt O95263+O60658); experiment: Inhibition of human recombinant PDE8 assessed as inhibition of [3H]cAMP hydrolysis by scintillation proximity assay; format: protein assay; method in brief: as §1
[9] = biological target: cGMP-specific 3',5'-cyclic phosphodiesterase (Homo sapiens, UniProt O76074); experiment: Inhibition of human recombinant PDE5 assessed as inhibition of [3H]cAMP hydrolysis by scintillation proximity assay; method in brief: as §1
[10] = biological target: cGMP-dependent 3',5'-cyclic phosphodiesterase (Homo sapiens, UniProt O00408); experiment: Inhibition of human recombinant PDE2 assessed as inhibition of [3H]cAMP hydrolysis by scintillation proximity assay; method in brief: as §1
hERG (KCNH2) = hERG (KCNH2) (Homo sapiens, UniProt Q12809); experiment: Inhibition of human ERG at 10 uM
Method in brief: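 hERG inhibition was measured on the IonWorks platform at 10 µM.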

[11] = biological target: High affinity cGMP-specific 3',5'-cyclic phosphodiesterase 9A (Homo sapiens, UniProt O76083); experiment: Inhibition of human recombinant PDE9 assessed as inhibition of [3H]cAMP hydrolysis by scintillation proximity assay; method in brief: as §1
[12] = Drug uptake in CD rat brain at 30 mg/kg, po after 1 hr; format: ADME, organism-based; parameters: dose 30 mg/kg, route oral
Rattus norvegicus [13] = experiment: Antipsychotic activity in CD rat assessed as inhibition of MK801-induced hyperactivity at 30 mg/kg, po; format: functional, organism-based; parameters: dose 30 mg/kg
Method in brief: (§2)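 Male CD rats were habituated to locomotor activity chambers 24 h before testing. On test day, MK-801 (0.3 mg/kg, sc) was co-administered with the PDE10 inhibitor (po) and the rats were placed in the apparatus. Inhibition is the activity of the inhibitor+MK-801 group as a percent of the vehicle+MK-801 group.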

[14] = biological target: Dual 3',5'-cyclic-AMP and -GMP phosphodiesterase 11A (Homo sapiens, UniProt Q9HCR9); experiment: Inhibition of human recombinant PDE11 assessed as inhibition of [3H]cAMP hydrolysis by scintillation proximity assay; method in brief: as §1
[15] = biological target: T2, cGMP-inhibited 3',5'-cyclic phosphodiesterase 3A; experiment: Inhibition of human recombinant PDE3A assessed as inhibition of [3H]cAMP hydrolysis at 3 uM by scintillation proximity assay
Method in brief: (§3)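 Recombinant human PDE3A or PDE7A1 was tested at a single 3 µM level in the scintillation proximity assay, with [³H]cAMP as substrate and cAMP-to-AMP hydrolysis as read-out. Results are expressed as % inhibition.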

Rattus norvegicus [16] = experiment: Antipsychotic activity in CD rat assessed as inhibition of MK801-induced hyperactivity at 3 mg/kg, po; format: functional, organism-based; parameters: dose 3 mg/kg; method in brief: as §2
[17] = Toxicity in Cebus monkey assessed as extrapyramidal symptoms at 3 to 6 mg/kg, po; format: organism-based; parameters: dose 3-6 mg/kg, route oral; settings: in vivo
[18] = biological target: T1, High affinity 3',5'-cyclic-AMP phosphodiesterase 7A; experiment: Inhibition of human recombinant PDE7A1 assessed as inhibition of [3H]cAMP hydrolysis at 3 uM by scintillation proximity assay; method in brief: as §3
[19] = Toxicity in Cebus monkey assessed as akathisia at 3 to 6 mg/kg, po; format: organism-based; parameters: dose 3-6 mg/kg, route oral; settings: in vivo
[20] = Efflux ratio in human Caco2 cells; format: ADME, cell-based; settings: Caco-2

cAMP and cAMP-inhibited cGMP 3',5'-cyclic phosphodiesterase 10A, sequence (Q9Y233 whole entry): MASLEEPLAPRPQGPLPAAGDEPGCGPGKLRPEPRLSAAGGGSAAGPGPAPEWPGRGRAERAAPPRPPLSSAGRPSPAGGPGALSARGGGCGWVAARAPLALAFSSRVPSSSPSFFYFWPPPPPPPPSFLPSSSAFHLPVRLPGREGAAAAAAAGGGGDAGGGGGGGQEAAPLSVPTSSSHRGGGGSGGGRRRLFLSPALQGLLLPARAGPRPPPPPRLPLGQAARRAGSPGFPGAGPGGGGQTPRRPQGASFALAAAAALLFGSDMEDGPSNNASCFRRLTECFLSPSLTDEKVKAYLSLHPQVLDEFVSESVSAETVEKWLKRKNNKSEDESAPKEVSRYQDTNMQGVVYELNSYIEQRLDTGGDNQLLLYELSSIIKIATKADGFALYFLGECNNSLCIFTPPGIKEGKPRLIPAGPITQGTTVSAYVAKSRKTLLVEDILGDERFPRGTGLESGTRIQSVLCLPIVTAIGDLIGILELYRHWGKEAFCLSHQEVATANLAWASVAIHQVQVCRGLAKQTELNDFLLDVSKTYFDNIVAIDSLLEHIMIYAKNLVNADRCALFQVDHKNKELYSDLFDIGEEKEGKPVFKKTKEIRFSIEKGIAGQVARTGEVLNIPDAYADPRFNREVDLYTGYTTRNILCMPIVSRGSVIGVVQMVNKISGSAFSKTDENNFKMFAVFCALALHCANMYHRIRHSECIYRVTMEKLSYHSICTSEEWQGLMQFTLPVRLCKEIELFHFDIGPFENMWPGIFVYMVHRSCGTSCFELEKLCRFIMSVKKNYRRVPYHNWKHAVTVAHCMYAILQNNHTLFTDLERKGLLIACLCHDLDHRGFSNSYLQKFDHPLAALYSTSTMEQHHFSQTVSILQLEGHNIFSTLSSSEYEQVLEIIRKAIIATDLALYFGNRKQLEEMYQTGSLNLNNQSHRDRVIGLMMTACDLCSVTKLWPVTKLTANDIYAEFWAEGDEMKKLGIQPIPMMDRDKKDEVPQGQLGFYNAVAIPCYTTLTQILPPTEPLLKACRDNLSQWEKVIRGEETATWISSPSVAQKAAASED
T1 sequence (Q13946 whole entry): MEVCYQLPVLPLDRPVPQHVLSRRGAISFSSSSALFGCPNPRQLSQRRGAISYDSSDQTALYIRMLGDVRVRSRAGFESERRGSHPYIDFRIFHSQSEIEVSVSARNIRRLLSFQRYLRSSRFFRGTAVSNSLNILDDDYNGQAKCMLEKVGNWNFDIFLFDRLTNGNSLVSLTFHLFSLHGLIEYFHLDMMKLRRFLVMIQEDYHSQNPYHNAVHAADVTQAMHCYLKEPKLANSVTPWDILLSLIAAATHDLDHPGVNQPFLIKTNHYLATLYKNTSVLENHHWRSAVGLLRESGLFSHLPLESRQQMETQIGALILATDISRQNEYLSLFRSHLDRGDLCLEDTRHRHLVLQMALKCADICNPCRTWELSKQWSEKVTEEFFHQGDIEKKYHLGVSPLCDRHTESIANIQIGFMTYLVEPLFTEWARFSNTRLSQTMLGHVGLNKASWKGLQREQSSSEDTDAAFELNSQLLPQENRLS
High affinity cGMP-specific 3',5'-cyclic phosphodiesterase 9A, sequence (O76083 whole entry): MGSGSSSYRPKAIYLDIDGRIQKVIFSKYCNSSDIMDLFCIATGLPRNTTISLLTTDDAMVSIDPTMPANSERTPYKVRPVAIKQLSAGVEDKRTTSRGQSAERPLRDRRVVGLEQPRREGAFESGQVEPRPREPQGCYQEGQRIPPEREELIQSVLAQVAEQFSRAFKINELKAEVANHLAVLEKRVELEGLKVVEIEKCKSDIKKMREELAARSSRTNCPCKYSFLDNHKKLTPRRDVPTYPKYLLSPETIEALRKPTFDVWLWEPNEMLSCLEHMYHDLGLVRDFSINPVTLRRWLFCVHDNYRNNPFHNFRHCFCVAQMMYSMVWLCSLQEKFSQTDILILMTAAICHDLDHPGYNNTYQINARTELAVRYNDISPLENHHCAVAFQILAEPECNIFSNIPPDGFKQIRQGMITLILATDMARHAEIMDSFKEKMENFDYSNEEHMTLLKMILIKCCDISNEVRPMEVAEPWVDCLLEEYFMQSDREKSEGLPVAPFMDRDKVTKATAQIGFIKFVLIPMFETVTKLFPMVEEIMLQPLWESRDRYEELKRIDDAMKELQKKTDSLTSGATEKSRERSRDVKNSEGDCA
Dual 3',5'-cyclic-AMP and -GMP phosphodiesterase 11A, sequence (Q9HCR9 whole entry): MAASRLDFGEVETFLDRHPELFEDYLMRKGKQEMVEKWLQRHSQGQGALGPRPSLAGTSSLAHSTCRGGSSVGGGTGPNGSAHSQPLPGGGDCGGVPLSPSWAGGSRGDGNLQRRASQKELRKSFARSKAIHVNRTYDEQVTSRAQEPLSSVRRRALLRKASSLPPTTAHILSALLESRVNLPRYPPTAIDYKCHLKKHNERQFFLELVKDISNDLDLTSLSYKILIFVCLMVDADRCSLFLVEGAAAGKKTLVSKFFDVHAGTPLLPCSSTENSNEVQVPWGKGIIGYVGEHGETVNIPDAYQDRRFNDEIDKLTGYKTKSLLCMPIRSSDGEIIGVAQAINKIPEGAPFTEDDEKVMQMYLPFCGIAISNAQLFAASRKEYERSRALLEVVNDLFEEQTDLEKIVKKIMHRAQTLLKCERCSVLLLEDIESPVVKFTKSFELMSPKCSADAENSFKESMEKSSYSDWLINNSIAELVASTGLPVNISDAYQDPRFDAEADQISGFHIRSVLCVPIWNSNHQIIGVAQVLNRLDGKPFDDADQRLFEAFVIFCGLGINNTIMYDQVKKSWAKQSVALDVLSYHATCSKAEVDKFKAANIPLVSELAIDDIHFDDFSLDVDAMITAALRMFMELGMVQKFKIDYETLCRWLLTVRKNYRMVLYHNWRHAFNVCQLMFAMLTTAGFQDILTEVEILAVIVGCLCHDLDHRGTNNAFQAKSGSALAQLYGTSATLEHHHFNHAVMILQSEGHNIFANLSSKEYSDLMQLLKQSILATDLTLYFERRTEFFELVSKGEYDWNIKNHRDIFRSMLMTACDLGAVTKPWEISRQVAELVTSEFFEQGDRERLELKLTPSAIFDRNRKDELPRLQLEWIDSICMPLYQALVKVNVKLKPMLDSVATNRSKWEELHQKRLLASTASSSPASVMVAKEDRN
hERG (KCNH2), sequence (Q12809 whole entry): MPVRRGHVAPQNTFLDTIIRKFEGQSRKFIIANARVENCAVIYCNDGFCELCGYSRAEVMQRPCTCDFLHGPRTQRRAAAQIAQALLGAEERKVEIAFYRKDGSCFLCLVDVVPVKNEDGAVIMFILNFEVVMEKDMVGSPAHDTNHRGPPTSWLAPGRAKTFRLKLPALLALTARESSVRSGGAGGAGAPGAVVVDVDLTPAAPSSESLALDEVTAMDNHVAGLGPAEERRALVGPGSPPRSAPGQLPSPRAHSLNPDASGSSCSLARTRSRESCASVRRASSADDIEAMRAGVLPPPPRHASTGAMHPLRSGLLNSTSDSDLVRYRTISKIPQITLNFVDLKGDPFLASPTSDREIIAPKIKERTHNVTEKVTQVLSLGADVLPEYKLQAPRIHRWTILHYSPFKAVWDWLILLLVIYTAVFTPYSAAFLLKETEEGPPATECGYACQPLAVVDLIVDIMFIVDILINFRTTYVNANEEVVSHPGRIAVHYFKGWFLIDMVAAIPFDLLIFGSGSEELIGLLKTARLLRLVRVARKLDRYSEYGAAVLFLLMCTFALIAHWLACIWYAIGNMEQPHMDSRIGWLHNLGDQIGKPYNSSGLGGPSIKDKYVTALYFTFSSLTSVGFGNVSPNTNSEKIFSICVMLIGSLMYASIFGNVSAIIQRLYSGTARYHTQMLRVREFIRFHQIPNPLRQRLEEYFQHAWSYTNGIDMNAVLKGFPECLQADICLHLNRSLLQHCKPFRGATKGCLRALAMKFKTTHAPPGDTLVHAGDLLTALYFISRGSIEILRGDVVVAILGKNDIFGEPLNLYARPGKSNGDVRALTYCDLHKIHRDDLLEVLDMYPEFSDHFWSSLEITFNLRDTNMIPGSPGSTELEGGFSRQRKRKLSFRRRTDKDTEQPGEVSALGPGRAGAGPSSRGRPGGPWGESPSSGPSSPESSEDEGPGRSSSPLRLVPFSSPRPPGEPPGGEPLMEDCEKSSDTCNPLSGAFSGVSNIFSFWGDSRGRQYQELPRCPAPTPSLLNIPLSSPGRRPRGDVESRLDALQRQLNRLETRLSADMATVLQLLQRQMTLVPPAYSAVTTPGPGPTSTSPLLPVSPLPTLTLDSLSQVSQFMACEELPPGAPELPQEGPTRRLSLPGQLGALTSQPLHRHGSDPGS

SMILES | Ki [1] [nM] | Ki [2] [µM] | Ki [3] [nM] | hepatocyte CLint [4] [µL/min/1e6 cells] | hepatocyte CLint [5] [µL/min/1e6 cells] | hepatocyte CLint [6] [µL/min/1e6 cells] | further results
COc1cc2c(cc1OC)-c1c(-c3ccccn3)ncn1CC2 | 240 | – | – | – | – | – | –
COc1cc2c(cc1OC)-c1c(-c3cnc(C(=O)N4CCCOCC4)s3)ncn1CC2 | 1.5 | 0.269 | 24 | – | – | – | –
COc1cc2c(cc1OC)-c1c(-c3cnc(C(=O)NCc4ccccc4)s3)ncn1CC2 | 40 | 0.507 | > 100000 | – | – | – | –
COc1cc2c(cc1OC)-c1c(-c3cnc(C(=O)N4CCOCC4)s3)ncn1CC2 | 10 | 0.613 | 99 | – | – | – | –
COc1cccc(-c2ncn3c2-c2cc(OC)c(OC)cc2CC3)c1 | 30 | 5.54 | 136 | 61 | 66 | > 14 | –
COc1cc2c(cc1OC)-c1c(-c3cnco3)ncn1CC2 | 31 | 11.1 | 1740 | – | 67 | 25 | –
CCOc1cccc(-c2ncn3c2-c2cc(OC)c(OC)cc2CC3)c1 | 8 | 3.76 | 277 | 61 | 66 | > 14 | –
COc1cc2c(cc1OC)-c1c(-c3cnc(C)s3)ncn1CC2 | 186 | – | – | – | – | – | –
COc1cc2c(cc1OC)-c1c(-c3cccc(Br)c3)ncn1CC2 | 32 | 10.1 | 1280 | 61 | 66 | > 14 | –
COc1cc2c(cc1OC)-c1c(-c3cccc(Cl)c3)ncn1CC2 | 33 | 6.93 | 954 | 61 | 66 | > 14 | –
COc1cc2c(cc1OC)-c1c(-c3ccncc3)ncn1CC2 | 101 | – | – | – | – | – | –
COc1cc2c(cc1OC)-c1c(-c3cnc(N4CCOCC4)s3)ncn1CC2 | 26 | 2.47 | 177 | – | – | – | –
COc1cc2c(cc1OC)-c1c(-c3cscn3)ncn1CC2 | 861 | – | – | – | – | – | –
COc1cc2c(cc1OC)-c1c(C3CCCCC3)ncn1CC2 | 199 | – | – | – | – | – | –
COc1cc2c(cc1OC)-c1c(-c3ccc(Cl)cc3)ncn1CC2 | 183 | – | – | – | – | – | –
COc1cc2c(cc1OC)-c1c(-c3ccccc3)ncn1CC2 | 121 | – | – | – | – | – | –
COc1cc2c(cc1OC)-c1c(-c3cncs3)ncn1CC2 | – | 3.7 | 555 | – | – | – | Ki (Phosphodiesterase 4): > 2 µM; pKa [7]: 4.3; Ki (Phosphodiesterase 6): > 2 µM; Ki (Phosphodiesterase 1): > 2 µM; solubility [8]: > 200 µM; Ki (Phosphodiesterase 8): > 2 µM; Ki [9]: > 2 µM; Ki [10]: > 2 µM; inhibition at 10 µM (hERG (KCNH2)): 26%; Ki [11]: > 2 µM; concentration at 1 h [12]: 350 ng/g; Activity (Rattus norvegicus [13]): Active; Ki [14]: > 2 µM

SMILES | Ki [1] [nM] | Ki [2] [µM] | Ki [3] [nM] | hepatocyte CLint [4] [µL/min/1e6 cells] | hepatocyte CLint [5] [µL/min/1e6 cells] | hepatocyte CLint [6] [µL/min/1e6 cells] | further results
COc1cc2c(cc1OC)-c1c(-c3cnc(C(=O)NC4CCOCC4)s3)ncn1CC2 | 4.3 | 0.55 | 828 | 5.7 | 22.7 | 1.4 | –
COc1cc2c(cc1OC)-c1c(-c3cocn3)ncn1CC2 | 508 | – | – | – | – | – | –
COc1cc2c(cc1OC)-c1c(-c3cncs3)nc(C)n1CC2 | 20 | 6.12 | 968 | 9.2 | 65.5 | 7.5 | Ki (Phosphodiesterase 4): > 7.1 µM; pKa [7]: 5; Ki (Phosphodiesterase 6): > 7.1 µM; Ki (Phosphodiesterase 1): > 7.1 µM; solubility [8]: > 150 µM; Ki (Phosphodiesterase 8): > 7.1 µM; Ki [9]: > 7.1 µM; Ki [10]: > 7.1 µM; inhibition at 10 µM (hERG (KCNH2)): 10%; Ki [11]: > 7.1 µM; Ki [14]: > 7.1 µM
COc1ccc(-c2ncn3c2-c2cc(OC)c(OC)cc2CC3)cc1 | 114 | – | – | – | – | – | –
COc1cc2c(cc1OC)-c1c(-c3cccnc3)ncn1C(C)C2 (stereo unspecified) | 12 | – | – | – | – | – | inhibition [15]: 97%
COc1cc2c(cc1OC)-c1c(-c3cccnc3)ncn1CC2 | 29 | – | 449 | 11.8 | 38.7 | 1.7 | Ki (Phosphodiesterase 4): > 4.274 µM; Activity (Rattus norvegicus [16]): Active; pKa [7]: 3.5; Ki (Phosphodiesterase 6): > 4.274 µM; Ki (Phosphodiesterase 1): > 4.274 µM; solubility [8]: > 200 µM; Ki (Phosphodiesterase 8): > 4.274 µM; Ki [9]: > 4.27 µM; Ki [10]: > 4.27 µM; Activity [17]: Non-toxic; inhibition at 10 µM (hERG (KCNH2)): 24%; Ki [11]: > 4.27 µM; inhibition [18]: 45%; Activity [19]: Non-toxic; Ki [14]: > 4.27 µM; efflux ratio [20]: 1.4
COc1cc2c(cc1OC)-c1c(-c3cccc(N4CCOCC4)c3)ncn1CC2 | 6.4 | 7.5 | 1470 | 61 | 66 | > 14 | –
COc1cc2c(cc1OC)-c1c(-c3cnc(C(=O)N(C)C(C)(C)C)s3)ncn1CC2 | 8.7 | 0.243 | 149 | 49 | 59 | 66 | Ki (Phosphodiesterase 4): > 2 µM; pKa [7]: 4; Ki (Phosphodiesterase 6): > 2 µM; Ki (Phosphodiesterase 1): > 2 µM; solubility [8]: > 200 µM; Ki (Phosphodiesterase 8): > 2 µM; Ki [9]: > 2 µM; Ki [10]: > 2 µM; inhibition at 10 µM (hERG (KCNH2)): 40%; Ki [11]: > 2 µM; Ki [14]: > 2 µM
COc1cc2c(cc1OC)-c1c(-c3cncnc3)ncn1CC2 | 40 | – | – | – | – | – | inhibition [18]: 13%; inhibition [15]: 14%
COc1cc2c(cc1OC)-c1c(-c3cnc(CN4CCOCC4)s3)ncn1CC2 | 6.6 | 4.6 | 148 | – | – | – | –
COc1cc2c(cc1OC)-c1c(-c3cnc(CO)s3)ncn1CC2 | 26 | 4.6 | 540 | – | – | – | –
COc1cc2c(cc1OC)-c1c(-c3cncn3C)ncn1CC2 | 264 | – | – | – | – | – | –
COc1cc2c(cc1OC)-c1c(-c3ccccc3OC)ncn1CC2 | 212 | – | – | – | – | – | –
COc1cc2c(cc1OC)-c1c(-c3cnc(CN4CCCOCC4)s3)ncn1CC2 | 3.8 | 3.77 | 224 | – | – | – | –
COc1cc2c(cc1OC)-c1c(-c3ccccc3Cl)ncn1CC2 | 628 | – | – | – | – | – | –
COc1cc2c(cc1OC)-c1c(-c3cccnc3)nc(C)n1CC2 | 25 | 5.98 | 727 | 3.6 | 26.6 | 0.4 | Ki (Phosphodiesterase 4): > 7.95 µM; pKa [7]: 4; Ki (Phosphodiesterase 6): > 7.95 µM; Ki (Phosphodiesterase 1): > 7.95 µM; solubility [8]: > 200 µM; Ki (Phosphodiesterase 8): > 7.95 µM; Ki [9]: > 7.95 µM; Ki [10]: > 7.95 µM; inhibition at 10 µM (hERG (KCNH2)): 29%; Ki [11]: > 7.95 µM; Ki [14]: > 7.95 µM
